# SR-BI HDL uptake: mouse SR-BI HDL lipid transfer inhibition; Q61009; ldlA[mSR-BI] CHO cells, DiI-HDL uptake fluorescence, 3 h; inhibition, % at 12.5 µM; actives 0.96% (n = 320,000); AID 488896;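 active = mean replicate inhibition of at least 70% and a set share of replicates each scoring 70 or more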;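 note: 0% = median of neutral control wells and 100% = median of positive control wells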
# Target sequence (Q61009 whole entry, looked up): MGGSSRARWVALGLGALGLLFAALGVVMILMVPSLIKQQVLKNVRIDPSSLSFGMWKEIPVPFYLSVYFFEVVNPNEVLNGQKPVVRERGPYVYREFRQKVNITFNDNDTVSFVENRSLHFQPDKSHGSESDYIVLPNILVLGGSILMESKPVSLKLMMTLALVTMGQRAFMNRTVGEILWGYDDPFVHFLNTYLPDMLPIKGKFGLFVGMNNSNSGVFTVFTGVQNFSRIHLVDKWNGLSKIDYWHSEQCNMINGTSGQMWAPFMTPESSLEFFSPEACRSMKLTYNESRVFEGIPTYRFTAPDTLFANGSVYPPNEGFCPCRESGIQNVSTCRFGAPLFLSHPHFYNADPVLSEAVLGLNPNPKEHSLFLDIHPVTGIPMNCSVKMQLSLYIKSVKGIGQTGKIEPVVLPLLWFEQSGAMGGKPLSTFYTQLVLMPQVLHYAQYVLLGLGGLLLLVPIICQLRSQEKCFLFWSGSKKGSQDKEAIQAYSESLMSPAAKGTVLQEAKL
# SR-BI uptake up: SR-BI HDL lipid transfer activation | activation, % at 12.5 µM | AID 504775 | actives 0.096% (n = 320,000) | CHO ldlA[mSR-BI] cells, DiI-HDL uptake fluorescence, 3 h; 100 = double the neutral-control signal;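 active = mean replicate activation of at least 60% and every replicate at or above 60%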;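 note: 0% = median plate neutral-control signal and 100% = twice that signal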
#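 Material – SR-BI-overexpressing, LDLR-lacking CHO cells · Medium – BSA-supplemented, HEPES-buffered Ham's F12, pH 7.4 · Doses – single concentration · Times – compound with DiI-HDL co-incubation, 3 h at 37 °C · Measured by – bottom-read fluorescence, 550/595 nm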
# CR mimetic SO: yeast age-related superoxide inhibition as caloric restriction mimetic. S. cerevisiae aged cells, superoxide DHE fluorescence; hits give low values. superoxide response (% of plate mean), % at 10 µM. actives 0.18% (n = 330,000). AID 2690;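 active = superoxide response under a set limit, about three screen SD below normal, cut at about 65% in these data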;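 note: yeast aged for seven days with compound at 30 °C before DHE staining; 100% = average MFI of all compound-treated wells on the plate with controls excluded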
# AHR activator: activators of human aryl hydrocarbon receptor | P35869 | AHR-responsive luciferase reporter cells, luminescence | activation, % at 5 µM | actives 2.5% (n = 320,000) | AID 2796; in the data active = activation above about 47%;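 note: 0% = vehicle wells and 100% = reference agonist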
# SMARCA2 activ: SMARCA2 function activation, primary screen. actives 1% (n = 370,000). activation, % at 9.1 µM. MG213 cells, MMTV-luciferase reporter, dexamethasone, overnight; in the data active = activation above about 7.8%;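 note: 0% = vehicle wells and 100% = reference activator wells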
# Lipid droplet: hepatic lipid droplet formation modulation; inhibition, % at 6.5 µM; AID 1656; actives 0.4% (n = 240,000); AML12 mouse hepatocytes, oleate lipid droplets, BODIPY imaging;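 active = lipid droplet intensity inhibited by at least 50%, with more than 500 cells counted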
#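 Assay system: AML12 mouse liver cells | Compound: 6.5 µM single-point dosing | Schedule: Overnight exposure | Technique: Fluorescence imaging, 20x objective, two fields per well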
# SMARCA2 conf: SMARCA2 activation, confirmation screen; shares compounds with SMARCA2 activ; MG213 cells, MMTV-luciferase with dexamethasone, luminescence, overnight; MG213 cells expressing E1A, Rb sequestered; DMSO wells 0%, reference activator 100%; activation, % at 9.1 µM; actives 30% (n = 3,500); AID 652260;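 active = activation above its plate's cutoff, the mean activation of tested wells plus 3 SD, cut at about 7.9% in these data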
# GAL4-VP16 Luc: activates GAL4-VP16 luciferase, flagging SMARCA2 activator hits. shares compounds with SMARCA2 activ. HEK293 GAL4-VP16 pG5luc reporter, luciferase luminescence; scaled: DMSO wells 0%, SAHA wells 100%. activation, % at 9.1 µM. actives 41% (n = 3,500). AID 686939;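 active = activation above the solvent-only control well mean plus 3 SD, averaged across control plates, cut at about 5.2% in these data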
# An asterisk follows results filed as active; · = no result shown. Only some compounds are listed: those with a hit (about 4.3% of all), similar ones and a draw of the others.
SMILES,SR-BI HDL uptake,SR-BI uptake up,CR mimetic SO,AHR activator,SMARCA2 activ,Lipid droplet,SMARCA2 conf,GAL4-VP16 Luc
OC(CNCc1ccc(-c2ccccc2)cc1)c1ccccc1 (stereo unspecified),·,·,90,4,-1,26,·,·
O=C(CSc1nnc(-c2cccs2)o1)c1cccc([N+](=O)[O-])c1,·,·,·,·,4,·,·,·
CCCCNc1nc(N)nc(-c2cc(Cl)ccc2O)n1,33,-33,105,26,17*,-14,14*,13*
COc1cc(/C=N/n2cnnc2)ccc1OCc1ccccc1,-4,4,92,0,8.1*,·,5,0
N#C/C(=N\Nc1ccc(F)cc1)C(=N)N1CCCCCC1,17,-17,100,3,12*,-1,15*,19*
COc1ccc(C(=O)Nc2ccc3c(c2)OCCO3)cc1,-2,2,111,-7,8.0*,-1,5,10.0*
COc1ccc(C(c2nnnn2C(C)(C)C)N2CCN(c3nc4ccccc4s3)CC2)cc1 (stereo unspecified),3,-3,·,·,9.2*,·,-1,1
COc1ccccc1N1CCN(C2=Nc3cccc4cccc2c34)CC1,38,-38,88,6,9.2*,-4,22*,6.5*
CC(=O)Nc1ncc(N=Nc2cccc(C(F)(F)F)c2)s1,-16,16,88,3,1,-1,·,·
Cc1ccc(S(=O)(=O)NCC(=O)OCc2cc(=O)oc3cc(C)ccc23)cc1,-13,13,89,-1,-2,·,·,·
CCOc1ccc(NC(=O)C(c2ccccn2)N(C(=O)CCl)c2ccc(OC)cc2)cc1 (stereo unspecified),-19,19,88,39,9.7*,0,8,4
O=C(/C=C/Sc1ccccc1)c1ccccc1,-10,10,94,0,8,·,·,·
COc1ccc(-c2ccc3c(n2)CCCN3Cc2ccccc2C(F)(F)F)cc1,·,·,·,·,8.2*,·,3,5.8*
C/C(=N\NC(=S)NCc1ccccc1)c1ccc(Cl)s1,27,-27,97,15,-3,4,·,·
O=C(c1ccccc1)N1CCC2CCN(S(=O)(=O)c3ccccc3)CC21 (stereo unspecified),·,·,·,·,3,·,·,·
O=C(Oc1c(CN2CCOCC2)cc(Cl)c2cccnc12)c1ccccc1Cl,-1,1,91,9,19*,3,-1,1
Cn1cccc1CC(=O)NNC(=S)Nc1ccccc1Cl,8,-8,111,0,8.3*,8,-2,4
COc1ccccc1CNc1ccc2c(c1)OC[C@H](CC(C)C)NS2(=O)=O,·,·,·,·,-4,·,·,·
Cc1ccc(-c2cc3c(N=O)c4ccccc4c-3n[nH]2)cc1,-2,2,130,9,-6,-1,·,·
CC(C)=CCNc1ncnc2c1c(C#N)cn2C1OC(CO)C(O)C1O (stereo unspecified),5,-5,·,·,41*,·,59*,0
Cc1ccc(S(=O)(=O)N2CCCC2C(=O)N2CCc3ccccc3C2)cc1C (stereo unspecified),·,·,·,·,-1,·,·,·
O=C(c1ccccc1)N1CC[C@H]2[C@H](CCCN2Cc2ccccc2)C1,·,·,·,·,3,·,·,·
COc1ccccc1NC(=S)OC1CCC12CCC(c1ccccc1)CC2 (stereo unspecified),·,·,·,·,0,·,·,·
Cn1c(CCN2CCCCC2)nc2cc(NC(=O)NC3CCCCC3)ccc21,-26,26,116,-2,4,·,·,·
C[C@@H]1C[C@H]2[C@@H](Cc3ccccc3)C(=O)N3[C@H](c4ccccc4)[C@H](C)C[C@H]3[C@@H](Cc3ccccc3)C(=O)N2[C@@H]1c1ccccc1,·,·,·,·,-4,·,·,·
SMILES,SR-BI HDL uptake,SR-BI uptake up,CR mimetic SO,AHR activator,SMARCA2 activ,Lipid droplet,SMARCA2 conf,GAL4-VP16 Luc
CCOc1ccc(-c2nc(-c3cccnc3)no2)cc1,14,-14,104,-4,9.3*,8,3,13*
CC(C)CN(/C=N/c1sc2c(c1C#N)CCCCC2)CC(C)C,23,-23,114,10,-5,-8,·,·
Brc1ccc(/C=C/C=N/Nc2nc3ccccc3s2)cc1,-2,2,104,14,13*,·,6,8.7*
Oc1ccccc1-c1nnc(COc2ccc(Cl)cc2Cl)o1,-9,9,103,8,9.3*,-1,5,13*
CC(C)C[C@@H]1COc2cc(Br)ccc2S(=O)(=O)N1Cc1cn(Cc2ccc(Br)cc2)nn1,·,·,·,·,0,·,·,·
COCCn1c(C)cc(C(=O)Cn2nc(C(=O)O)c3ccccc3c2=O)c1C,-13,13,106,5,4,2,·,·
CCC(C(=O)Nc1ccccc1N1CCCC1)c1ccccc1F (stereo unspecified),·,·,·,·,-3,·,·,·
Cn1c(=O)cc(SCC(=O)NCCC2=CCCCC2)c2ccc(Cl)cc21,1,-1,107,-1,8.3*,-20,5,2
Cc1nn(-c2ccccc2)c2sc(C(=O)NCCc3ccccc3)cc12,·,·,·,·,-4,·,·,·
Cc1ccccc1NC(=O)c1sc(NC(=O)C2CC2)nc1C,·,·,103,4,8.4*,19,1,0
O=c1c(Br)c(N2CCCC2)cnn1-c1ccccc1,4,-4,107,-5,3,-4,·,·
C=CCCC(=O)N1C[C@H]2CCN(C)[C@H]2C[C@H]1c1ccccc1Br,·,·,·,·,1,·,·,·
NC(=O)c1ccsc1NC(=O)c1ccc([N+](=O)[O-])o1,-12,12,130,6,8.3*,·,18*,5
O=C(NN/C(=N/S(=O)(=O)c1ccc(Cl)cc1)c1ccccc1)c1cccc(Cl)c1,0,0,91,24,10.0*,11,10*,12*
CCc1nc2ccccc2nc1N1CCN(S(=O)(=O)c2ccc(Cl)cc2)CC1,29,-29,91,-4,9.4*,-35,-3,0
Cc1cc2c(c(=O)o1)[C@@]1(C(=O)N(C)c3c(Br)cccc31)C1=C(CCCC1=O)O2,·,·,·,·,2,·,·,·
Cc1ccsc1S(=O)(=O)n1c(CN2CCOCC2)nc2ccccc21,·,·,·,·,3,·,·,·
Cc1ccc(-c2nc(NCCN(C)C)c3ccccc3n2)cc1,1,-1,98,43,13*,-13,15*,2
CCCOC(=O)c1ccc(NC(=O)COC)cc1,-20,20,97,-1,4,17,·,·
Cc1ccc(NC(=O)CCC(=O)c2cccs2)c(O)c1,-9,9,110,7,10*,-4,7,3

# High-throughput results: PubChem, several laboratories
